Values after ≈ are worked out from the molar mass of the structure shown.
Experiments:
[1] = Inhibition of testosterone-5-alpha-reductase at 50 ug/mL
[2] = Inhibition of testosterone-5-alpha-reductase at 200 ug/mL
[3] = Displacement of [3H]DHT from 5-alpha-dihydrotestosterone receptor at 200 ug/mL
[4] = Displacement of [3H]DHT from 5-alpha-dihydrotestosterone receptor at 50 ug/mL
[5] = Displacement of [3H]DHT from 5-alpha-dihydrotestosterone receptor at 100 ug/mL
[6] = test system: Staphylococcus aureus; experiment: Antimicrobial activity against Staphylococcus aureus after 48 hrs by agar plate dilution method; format: functional
In short: (§1)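 Strains cultured at 37 °C in soybean–casein digest broth; activity determined by agar plate dilution (described alongside broth microtiter dilution), read after 48 h incubation at 37 °C.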

[7] = test system: Bacillus subtilis; experiment: Antimicrobial activity against Bacillus subtilis after 48 hrs by agar plate dilution method; format: functional; in short: as §1
[8] = Inhibition of testosterone-5-alpha-reductase at 100 ug/mL
[9] = test system: Staphylococcus epidermidis; experiment: Antimicrobial activity against Staphylococcus epidermidis after 48 hrs by agar plate dilution method; format: functional; in short: as §1
[10] = test system: Cutibacterium acnes; experiment: Antimicrobial activity against Propionibacterium acnes after 48 hrs by agar plate dilution method; format: functional; in short: as §1

SMILES | inhibition [1] [%] | inhibition [2] [%] | Activity [3] [%] | Activity [4] [%] | Activity [5] [%] | MIC [6] [µg/mL] | MIC [7] [µg/mL] | inhibition [8] [%] | MIC [9] [µg/mL] | MIC [10] [µg/mL]
C=C(C)C(CC=C(C)C)Cc1c(O)cc(OC)c2c1O[C@H](c1ccc(O)cc1O)CC2=O (some centres not stated) [KURARINONE] | 0.7 | 93.8 | 88 | 61.1 | 89.2 | 2.5 (≈ 5.7 µM) | 2.5 (≈ 5.7 µM) | 40.5 |  | 
CC(C)=CCc1c(O)cc(O)c2c1O[C@H](c1ccccc1O)CC2=O [KUSHENOL S] | 7.3 | 37.4 | 70 | 37.8 | 47.7 | 5 (≈ 14.7 µM) | 5 (≈ 14.7 µM) | 22.9 |  | 
C=C(C)[C@H](CCC(C)(C)O)Cc1c(O)cc(O)c2c1O[C@H](c1ccccc1O)CC2=O | 3.2 | 95.4 | 89.2 | 35 | 84.9 |  |  | 54.8 |  | 
C=C(C)C(CC=C(C)C)Cc1c(O)cc(O)c2c1O[C@H](c1ccc(O)cc1O)CC2=O (some centres not stated) | 51.4 | 94.2 | 90.1 | 80.3 | 85.8 | 2.5 (≈ 5.89 µM) | 2.5 (≈ 5.89 µM) | 86.4 | 10 (≈ 23.6 µM) | 10 (≈ 23.6 µM)
C=C(C)C(CCC(C)(C)O)Cc1c(O)cc(O)c2c1O[C@H](c1ccc(O)cc1O)CC2=O (some centres not stated) | 3.5 | 82.2 | 83 | 43.9 | 75.4 |  |  | 41.3 |  | 
C=C(C)C(CC=C(C)C)Cc1c(O)cc(OC)c2c1O[C@H](c1ccc(O)cc1O)[C@@H](O)C2=O (some centres not stated) | 14 | 85.1 | 84.2 | 60.2 | 81.4 |  |  | 50.9 |  | 
CC(C)=CCC(Cc1c(O)cc(O)c2c1O[C@H](c1ccc(O)cc1O)CC2=O)C(C)CO (some centres not stated) [KUSHENOL Q] | 0.9 | 88.5 | 92.7 | 66.1 | 82.4 | 5 (≈ 11.3 µM) | 5 (≈ 11.3 µM) | 34.8 |  | 
C=C(C)C(CC=C(C)C)Cc1c(O)cc(OC)c2c1O[C@H](c1ccc(O)cc1OC)CC2=O (some centres not stated) | 34.1 | 94.7 | 58.4 | 73.7 | 58.9 | 2.5 (≈ 5.52 µM) | 2.5 (≈ 5.52 µM) | 79.3 | 10 (≈ 22.1 µM) | 25 (≈ 55.2 µM)
C=C(C)C(CC=C(C)C)Cc1c(O)cc(O)c2c1O[C@H](c1ccccc1O)CC2=O (some centres not stated) | 21.9 | 77.3 | 89.6 | 60.1 | 89.3 | 5 (≈ 12.2 µM) | 2.5 (≈ 6.12 µM) | 51.4 | 5 (≈ 12.2 µM) | 10 (≈ 24.5 µM)
CC(C)=CCc1c(O)cc(O)c2c1O[C@H](c1ccc(O)cc1O)CC2=O [LEACHIANONE G] | 25.3 | 89.9 | 94.5 | 74.2 | 84.8 | 5 (≈ 14 µM) | 2.5 (≈ 7.02 µM) | 80.5 |  | 
COc1cc(C2CC(=O)c3c(O)cc(O)c(CC=C(C)C)c3O2)c(O)cc1O (racemic) [KUSHENOL W] |  |  |  |  |  | 10 (≈ 25.9 µM) | 10 (≈ 25.9 µM) |  |  | 
COc1cc([C@@H]2CC(=O)c3c(cc(O)c(CC=C(C)C)c3O)O2)c(O)cc1O [KUSHENOL V] |  |  |  |  |  | 10 (≈ 25.9 µM) | 10 (≈ 25.9 µM) |  |  | 
C=C(C)C(CC=C(C)C)Cc1c(O)cc(OC)c2c1O[C@H](c1ccc(O)cc1)CC2=O (some centres not stated) [KUSHENOL U] | 7.4 | 84.4 | 96.9 | 52.6 | 85.1 | 10 (≈ 23.7 µM) | 10 (≈ 23.7 µM) | 50.3 | 10 (≈ 23.7 µM) | 10 (≈ 23.7 µM)
C=C(C)C(CC=C(C)C)Cc1c(O)cc(OC)c2c1O[C@H](c1ccccc1O)CC2=O (some centres not stated) [KUSHENOL R] | 4.1 | 73.5 | 82.4 | 27.3 | 67.5 | 5 (≈ 11.8 µM) | 2.5 (≈ 5.92 µM) | 23.6 | 5 (≈ 11.8 µM) | 10 (≈ 23.7 µM)
C=C(C)C(CCC(C)(C)O)Cc1c(O)cc(OC)c2c1O[C@H](c1ccc(O)cc1O)CC2=O (some centres not stated) | -1 | 11.9 | 65.8 | 15.5 | 27.9 |  |  | -0.2 |  | 
CC1(C)C=Cc2c(ccc3c2OC[C@@H](c2ccc(O)cc2O)C3)O1 | 32.5 |  |  | 63.2 | 88.2 |  |  | 84.3 |  | 
C=C(C)C(CC=C(C)C)Cc1c(O)cc(O)c2c1O[C@H](c1ccc(O)cc1O)[C@@H](O)C2=O (some centres not stated) [KUSHENOL X] | 30.9 | 96.4 | 88.6 | 68.9 | 90.5 | 10 (≈ 22.7 µM) | 10 (≈ 22.7 µM) | 84.5 |  | 

Reference: ChEMBL document CHEMBL1144146, “Antibacterial and antiandrogen flavonoids from Sophora flavescens” (1999)
